According to PMC3086613 (Theranostics, 2011):

Experiments:
[1] = test system: PC-3 tumor-bearing nude mice; experiment: Small animal microPET imaging, ROI-derived radioactivity accumulation; assay type: in vivo; conditions: 3.7 MBq i.v.; PC-3 tumor-bearing mice; n = 3/group
How it was run: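 Male athymic nude mice carried PC-3 xenografts (5 × 10^6 cells s.c., front flank; 100–300 mm3 after 3–4 weeks). Under isoflurane, ~3.7 MBq (100 μCi) radiotracer was given via tail vein. Five-minute static scans were taken at 30 min, 1 h and 2 h (2D OSEM, no attenuation or scatter correction). ROIs on decay-corrected coronal images gave %ID/g, assuming 1 g/mL; n = 3/group.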

PC-3 cells [2] = experiment: Cell uptake of 18F-labeled BBN peptides; assay type: cell-based, human; conditions: for PC-3 cell uptake peak value (percent added radioactivity): 37 °C, 15 min, n = 3, mean ± SD; for Cell uptake at 37 °C versus 4 °C: PC-3 cells
How it was run: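 PC-3 cells (F-12K, 10% FBS, 37 °C, 5% CO2) were seeded at 1 × 10^5 per well overnight, washed three times with PBS, and given ~0.5 μCi/well radiotracer in triplicate at 37 °C. At 15, 30, 60 and 120 min, cells were rinsed with PBS and lysed with 0.1 M NaOH. Lysate activity was gamma-counted and expressed as percent added radioactivity.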

PC-3 cells [3] = experiment: Cell washout; assay type: cell-based, human; conditions: 37 °C, serum-free medium devoid of radioactivity
How it was run: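 PC-3 cells were seeded at 1 × 10^5 per well overnight, PBS-rinsed, then loaded with ~0.5 μCi/well radiotracer in triplicate for 2 h at 37 °C. After a PBS wash they were re-incubated in serum-free medium. At 0, 15, 30, 60 and 120 min, cells were PBS-washed and lysed in 0.1 M NaOH. Retained activity was gamma-counted as percent added radioactivity.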

| Substance | Activity accumulation in non-target organs on PET images (in words) [1] | Tumor uptake on PET images (in words) [1] | PC-3 cell uptake peak value (percent added radioactivity) (PC-3 cells [2]) | Cell uptake at 37 °C versus 4 °C (PC-3 cells [2]) | Washout rate from PC-3 cells (PC-3 cells [3]) |
| --- | --- | --- | --- | --- | --- |
| 18F-FP-FQWAVGHL-NHEt [^18F-FP-ATBBN] | rapid and prominent activity accumulation in the liver and intestines | almost no tumor uptake | – | – | – |
| 18F-FP- GGGRDN-QWAVGHLM-NH2 [^18F-FP-MAGBBN] | – | – | 1.2 ± 0.07% | 2 fold | slower washout |
| 18F-FP- GGGRDN-FQWAVGHLM-NHEt [^18F-FP-MATBBN] | – | – | 0.3 ± 0.07% | no significant difference | Much faster washout rate |
| 18F-FP-Aca-QWAVGHLM-NH2 [^18F-FP-AGBBN] | very high liver, bile and intestinal uptake | some tumor accumulation | – | – | – |
